From PMC7321800 (Journal of immunology (Baltimore, Md. : 1950), 2020)
In brackets after ≈: the same amount, converted by molar mass. Several values for one entry are separate records, joined by “and”; a condition that tells them apart may be missing. Equal entries are not always repeated. Entries after “also recorded” stand apart in the source; their conditions may differ. Where two headings read alike, the source gives them in different places.

Legend:
N. gonorrhoeae H041 [1] = assay: Mouse vaginal colonization model, wild-type BALB/c mice; assay type: in vivo; conditions: strain H041; for Efficacy in clearing gonococcal colonization: 10 µg intravaginally daily, wild-type BALB/c mice; for First day with significantly lower CFU counts than saline control: 10 µg/d intravaginally, two-way ANOVA, Dunnett
[2] = system: FH purified from human plasma; assay: Factor H binding to bacteria by flow cytometry; conditions: for FH binding (fluorescence) relative to that seen with Neu5Ac substituted LOS / Decrease in FH binding fluorescence relative to Neu5Ac: NulO capped LNnT LOS
[3] = target: T1, N. gonorrhoeae LOS sialyltransferase (Lst) (Neisseria gonorrhoeae, UniProt P72074); assay: Utilization of CMP-NulO as substrate by LOS sialyltransferase; assay type: biochemical; conditions: transfer of NulO to LNnT LOS
N. gonorrhoeae F62 ΔlgtD [4] = assay: Serum bactericidal assay with pooled normal human serum; assay type: cell-based, Neisseria gonorrhoeae; conditions: CMP-NulO added 15 min before or 15 min after CMP-Neu5Ac; 3.3% and 10% NHS
N. gonorrhoeae F62 ΔlgtD [5] = conditions: bacteria fed with the CMP salts; cited from earlier work
[6] = target: T1, N. gonorrhoeae LOS sialyltransferase (Lst); conditions: tested as CMP salts; cited from earlier work
[7] = system: FH purified from human plasma; conditions: compared with Neu5Ac; cited from earlier work
N. gonorrhoeae [8] = conditions: cited from earlier work; for Eradication of oropharyngeal infection: men who have sex with men and commercial sex workers
N. gonorrhoeae [9] = conditions: cited from earlier work
N. gonorrhoeae F62 ΔlgtD [10] = assay: Silver-stained SDS-PAGE of LOS; assay type: cell-based, Neisseria gonorrhoeae; conditions: media containing CMP-NulO 100 µg/ml
Method in brief: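 F62 ΔlgtD was grown in liquid media with or without test compound. Protease K-treated (100 µg/ml) lysates were run on 16.5% Tris-Tricine gels with Tris-Tricine cathode buffer, and LOS was silver-stained. Slower LOS mobility than bacteria grown without test compound was taken to indicate NulO addition.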

[11] = system: N. gonorrhoeae strain H041; assay: Mouse vaginal colonization model, human FH/C4BP transgenic mice; assay type: in vivo
Method in brief: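 Premarin-treated human FH/C4BP transgenic BALB/c mice, 6-8 weeks old and in diestrus, were infected intravaginally with strain H041 (n=6/group). Test compound was given intravaginally once daily, starting 2 h before infection; the 10 µg dose was given as 1 mg/ml in sterile H2O. Saline was the vehicle control. Bacterial burden was followed over time, and areas under the curve were compared by nonparametric rank sum test.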

N. gonorrhoeae [12] = assay: Mouse vaginal colonization model, Cmah−/− mice; assay type: in vivo
N. gonorrhoeae H041 [13] = conditions: intravaginal administration; cited from earlier work
[14] = Stability of CMP-NulOs in solution; assay type: physicochemical
[15] = F62 ΔlgtD grown with the CMP-NulO

T1 sequence (P72074 whole entry): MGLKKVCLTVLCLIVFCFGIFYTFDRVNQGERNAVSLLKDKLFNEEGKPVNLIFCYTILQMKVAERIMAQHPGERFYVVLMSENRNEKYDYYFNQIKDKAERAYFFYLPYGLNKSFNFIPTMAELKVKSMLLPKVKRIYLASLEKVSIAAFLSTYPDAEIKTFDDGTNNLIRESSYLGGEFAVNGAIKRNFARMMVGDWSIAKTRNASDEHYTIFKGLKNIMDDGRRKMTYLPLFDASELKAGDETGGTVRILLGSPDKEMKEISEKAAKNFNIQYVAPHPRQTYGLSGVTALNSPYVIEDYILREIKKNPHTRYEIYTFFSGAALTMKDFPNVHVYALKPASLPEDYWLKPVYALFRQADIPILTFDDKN

CC(=O)N[C@H]1[C@H]([C@H](O)[C@H](O)CN=[N+]=[N-])OC(OP(=O)(O)OC[C@H]2O[C@@H](n3ccc(N)nc3=O)[C@H](O)[C@@H]2O)(C(=O)O)C[C@@H]1O (stereo partly drawn) [CMP-Neu5Ac9N3]
Efficacy in clearing gonococcal colonization (N. gonorrhoeae H041 [1]): equally efficacious; also recorded: as efficacious as CMP-Leg5,7Ac2 | First day with significantly lower CFU counts than saline control (N. gonorrhoeae H041 [1]): 2 days

CC(=O)N[C@H]1[C@H]([C@H](O)[C@H](O)COC(C)=O)OC(O)(C(=O)O)C[C@@H]1O (stereo partly drawn) [Neu5,9Ac2]
FH binding (fluorescence) relative to that seen with Neu5Ac substituted LOS [2, 15]: ~ 30% | Decrease in FH binding fluorescence relative to Neu5Ac [2]: ~ 70%

[N-]=[N+]=N[C@@H](C1O[C@](OP(=O)(O)OC[C@H]2O[C@@H](n3ccc(N)nc3=O)C(O)C2O)(C(=O)O)CC(O)[C@H]1O)[C@H](O)CO (stereo partly drawn) [CMP-Kdn7N3]
Substrate for Lst [3]: served as substrates for Lst | Prevention of Neu5Ac-mediated serum resistance (N. gonorrhoeae F62 ΔlgtD [4]): ineffective in preventing CMP-Neu5Ac-mediated serum resistance

CC(=O)N[C@H]1[C@H]([C@H](O)[C@H](O)CN=[N+]=[N-])OC(O)(C(=O)O)C[C@@H]1O (stereo partly drawn) [Neu5Ac9N3]
Effect of NulO incorporation into LOS on bacterial resistance to complement (N. gonorrhoeae F62 ΔlgtD [5]): did not enhance bacterial resistance to complement | Utilization by Lst [6]: utilized by Lst | FH binding to gonococci with NulO capped LNnT LOS [7]: lack of detectable FH binding

CO[C@H](CO)[C@@H](O)[C@@H]1OC(O)(C(=O)O)C[C@H](O)[C@H]1NC(=O)CO (stereo partly drawn) [Neu5Gc8Me, reference compound]
Utilization by Lst [6]: utilized by Lst | FH binding to gonococci with NulO capped LNnT LOS [7]: lack of detectable FH binding

Nc1ccn([C@@H]2O[C@H](COP(=O)(O)O[C@@]3(C(=O)O)C[C@H](O)[C@@H](O)[C@H]([C@H](O)[C@H](O)CO)O3)[C@@H](O)[C@H]2O)c(=O)n1 [CMP-Kdn, CMP-ketodeoxynonulosonate]
Substrate for Lst [3]: served as substrates for Lst | Efficacy in clearing gonococcal colonization (N. gonorrhoeae H041 [1]): equally efficacious; also recorded: as efficacious as CMP-Leg5,7Ac2 | First day with significantly lower CFU counts than saline control (N. gonorrhoeae H041 [1]): 2 days | Prevention of Neu5Ac-mediated serum resistance (N. gonorrhoeae F62 ΔlgtD [4]): effectively prevented Neu5Ac-mediated serum resistance only when added first

C[C@@H]1CN2c3c(cc4c(N5C(=O)OC[C@@H]5C)noc4c3F)CC3(C(=O)NC(=O)NC3=O)[C@H]2[C@H](C)O1 [Zoliflodacin, zoliflodacin]
Treatment of uncomplicated urogenital infections (N. gonorrhoeae [8]): appear promising | Eradication of oropharyngeal infection (N. gonorrhoeae [8]): failures to eradicate oropharyngeal infection

C=CC1=C(C(=O)O)N2C(=O)[C@@H](NC(=O)/C(=N\OCC(=O)O)c3csc(N)n3)[C@H]2SC1 [cefixime]
MIC (N. gonorrhoeae [9]; strain SD-1): 0.125 µg/mL (≈ 0.276 µM)

[N-]=[N+]=N[C@@H]([C@H](O)[C@H](O)[C@@H](O)CC(=O)C(=O)O)[C@H](O)CO [Kdn7N3, 3,7-dideoxy-7-azido-D-glycero-D-galacto-nonulosonic acid]
FH binding (fluorescence) relative to that seen with Neu5Ac substituted LOS [2, 15]: ~ 60% and ~ 62%

CC(=O)NC1C(OC(C)=O)CC(OP(=O)(O)OCC2OC(n3ccc(N)nc3=O)C(O)C2O)(C(=O)O)OC1C(O)C(O)CO (stereo not drawn) [CMP-Neu4,5Ac2]
Migration of LOS on silver-stained 16.5% Tricine gel (N. gonorrhoeae F62 ΔlgtD [10]): no change in migration of LOS

CC(=O)N[C@@H]([C@@H]1O[C@](O)(C(=O)O)C[C@H](O)[C@H]1NC(C)=O)[C@@H](C)O [Leg5,7Ac2]
Effect of NulO incorporation into LOS on bacterial resistance to complement (N. gonorrhoeae F62 ΔlgtD [5]): did not enhance bacterial resistance to complement | Utilization by Lst [6]: utilized by Lst | FH binding to gonococci with NulO capped LNnT LOS [7]: lack of detectable FH binding | FH binding compared with unsialylated bacteria ([2]; F62 ΔlgtD grown with the CMP-NulO, NulO substituted LOS): did not bind FH above levels seen with unsialylated bacteria

O=c1ccc2ncc(=O)n3c2n1C[C@H]3CN1CCC(NCc2cc3c(cn2)OCCC3)CC1 [gepotidacin]
Treatment of uncomplicated urogenital infections (N. gonorrhoeae [8]): appear promising | Eradication of oropharyngeal infection (N. gonorrhoeae [8]): failures to eradicate oropharyngeal infection

O=C(O)C(=O)C[C@H](O)[C@@H](O)[C@@H](O)[C@H](O)[C@H](O)CO [Kdn, 3-deoxy-D-glycero-D-galacto-nonulosonic acid]
FH binding (fluorescence) relative to that seen with Neu5Ac substituted LOS [2, 15]: ~ 60% and ~ 62% | Decrease in FH binding fluorescence relative to Neu5Ac [2]: ~ 40%

CC(=O)N[C@@H]([C@@H]1O[C@](OP(=O)(O)OC[C@H]2O[C@@H](n3ccc(N)nc3=O)[C@H](O)[C@@H]2O)(C(=O)O)C[C@H](O)[C@H]1NC(C)=O)[C@@H](C)O [CMP-Leg5,7Ac2]
Efficacy ([11]; 1 µg/day intravaginally): ineffective | Efficacy ([11]; 5 µg/day intravaginally): progressively increasing efficacy; also recorded: cleared infection significantly faster | Efficacy ([11]; 10 µg/day intravaginally): progressively increasing efficacy; also recorded: cleared infection significantly faster | Efficacy in clearing gonococcal colonization (N. gonorrhoeae H041 [1]): equally efficacious | First day with significantly lower CFU counts than saline control (N. gonorrhoeae H041 [1]): 1 days | AUC (log10 CFU) (N. gonorrhoeae [12]; strain 398078, 10 µg daily): zero | Detection of bacteria in treated animals on day 1 (N. gonorrhoeae [12]; strain 398078, swabs taken 24 h after infection, 10 µg daily): unable to detect | Efficacy (rate of clearance and bacterial burden compared to saline) (N. gonorrhoeae [12]; strains F62 ΔlgtD and H041, 10 µg daily intravaginally): effective against both strains | Prevention of Neu5Ac-mediated serum resistance (N. gonorrhoeae F62 ΔlgtD [4]): blocked CMP-Neu5Ac-mediated serum resistance when added after CMP-Neu5Ac | Duration and burden of vaginal colonization of multidrug-resistant N. gonorrhoeae in mice (N. gonorrhoeae H041 [13]): decreased the duration and reduced the burden of vaginal colonization | Percentage of intact CMP-NulO relative to t0 ([14]; 6 weeks at 4 °C, pH 7): Greater than 90% | Percentage of intact CMP-NulO relative to t0 ([14]; 1 h, pH 4 (data not shown)): greater than 50% | Percentage of intact CMP-NulO relative to t0 ([14]; 4 h, pH 4, 37 °C): 4% | Percentage of intact CMP-NulO relative to t0 ([14]; 24 h at 37 °C, pH 5): about 54% | Percentage of intact CMP-NulO relative to t0 ([14]; 3 days at 20 °C, pH 7): Greater than 90% | Relative stability over all test conditions ([14]; descending order: CMP-Leg5,7Ac2, CMP-Neu5Ac9N3, CMP-Neu5Ac, CMP-Kdn, pH 4-7, 4-37 °C): most stable

CO/N=C(\C(=O)N[C@@H]1C(=O)N2C(C(=O)O)=C(CSc3nc(=O)c(=O)[nH]n3C)CS[C@H]12)c1csc(N)n1 [ceftriaxone]
MIC (N. gonorrhoeae [9]; strain CTX-r Spain): > 2 µg/mL | MIC (N. gonorrhoeae [9]; strain H041 (WHO X)): 2 to 4 µg/mL | MIC (N. gonorrhoeae [9]; strain SD-1): 0.094 µg/mL (≈ 0.169 µM) | MIC (N. gonorrhoeae [9]; strain UMNJ60_06UM (NJ-60)): 0.38 µg/mL (≈ 0.685 µM)

CC(=O)N[C@H]([C@@H]1O[C@](OP(=O)(O)OC[C@H]2O[C@@H](n3ccc(N)nc3=O)[C@H](O)[C@@H]2O)(C(=O)O)C[C@H](O)[C@@H]1NC(C)=O)[C@H](C)O [CMP-Pse5,7Ac2]
Utilization by Lst [6]: not utilized by Lst

CC(=O)N[C@H]1[C@H]([C@H](O)[C@H](O)COC(C)=O)O[C@@](OP(=O)(O)OC[C@H]2O[C@@H](n3ccc(N)nc3=O)[C@H](O)[C@@H]2O)(C(=O)O)C[C@@H]1O [CMP-Neu5,9Ac2]
Efficacy in clearing gonococcal colonization (N. gonorrhoeae H041 [1]): ineffective | Prevention of Neu5Ac-mediated serum resistance (N. gonorrhoeae F62 ΔlgtD [4]): rendered F62 ΔlgtD susceptible to 10% NHS, but not 3.3% NHS

CC[C@H]1OC(=O)[C@@](C)(F)C(=O)[C@H](C)[C@@H](O[C@@H]2O[C@H](C)C[C@H](N(C)C)[C@H]2O)[C@](C)(OC)C[C@@H](C)C(=O)[C@H](C)[C@H]2N(CCCCn3cc(-c4cccc(N)c4)nn3)C(=O)O[C@]12C [Solithromycin, solithromycin]
Non-inferiority versus ceftriaxone plus azithromycin (N. gonorrhoeae [8]; phase III trial): failed to meet non-inferiority criteria

O=C(CO)N[C@H]1[C@H]([C@H](O)[C@H](O)CO)OC(O)(C(=O)O)C[C@@H]1O (stereo partly drawn) [Neu5Gc, reference compound]
Utilization by Lst [6]: utilized by Lst | FH binding to gonococci with NulO capped LNnT LOS [7]: no impact
